Reference: ChEMBL document CHEMBL4043110 (Bioorg Med Chem, 2017)
The source made the active and inactive calls. The rule behind the calls is not given here.

Assays:
PC-9 = experiment: Antiproliferative activity against human PC9 cells harboring EGFR exon 19 deletion mutant after 72 hrs by MTS assay; assay type: functional, cell-based; details: PC-9, 72 h
Summary of the method: (§1)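 NCI-H460, PC9 or NCI-H1975 cells were grown in RPMI 1640 with 10% FBS at 37 °C and 5% CO2, and used at passages 3–5 from thawing. Exponentially growing cells were seeded at 7000 cells/well. After 24 h the medium was replaced with medium containing a 3-fold serial dilution of compound in DMSO, and cells were incubated 72 h at 37 °C. MTS was added for 2 h and A490 read. Samples were run in triplicate and repeated at least three times.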

[1] = system: Epidermal growth factor receptor (Homo sapiens), P00533 [UNDEFINED MUTATION]; experiment: Inhibition of EGFR exon 19 deletion mutant phosphorylation at Y1086 residue in human PC9 cells up to 1000 nmol/L after 6 hrs by Western blot analysis; assay type: cell-based
Summary of the method: (§2)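 The buffer was supplemented with protease inhibitor cocktail, 40 mmol/L sodium fluoride and 1 mmol/L sodium orthovanadate. Protein was quantified by BCA before immunoblotting.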

[2] = target: T1, Epidermal growth factor receptor (Homo sapiens, UniProt P00533); experiment: Inhibition of wild-type EGFR in human LoVo cells assessed as inhibition of ERK phosphorylation at P-p44/42 residue up to 1000 nmol/L after 6 hrs by Western blot analysis; assay type: cell-based; summary of the method: as §2
[3] = target: T1, Epidermal growth factor receptor; experiment: Inhibition of wild-type EGFR in human LoVo cells assessed as inhibition of AKT phosphorylation at S473 residue up to 1000 nmol/L after 6 hrs by Western blot analysis; assay type: cell-based; summary of the method: as §2
[4] = target: T1, Epidermal growth factor receptor; experiment: Inhibition of wild-type EGFR phosphorylation at Y1086 residue in human LoVo cells up to 1000 nmol/L after 6 hrs by Western blot analysis; assay type: cell-based; summary of the method: as §2
[5] = system: Epidermal growth factor receptor (Homo sapiens), P00533 [UNDEFINED MUTATION]; experiment: Inhibition of EGFR exon 19 deletion mutant in human PC9 cells assessed as inhibition of ERK phosphorylation at P-p44/42 residue up to 1000 nmol/L after 6 hrs by Western blot analysis; assay type: cell-based; summary of the method: as §2
NCI-H460 = experiment: Antiproliferative activity against human NCI-H460 cells after 72 hrs by MTS assay; assay type: functional, cell-based; details: NCI-H460, 72 h; summary of the method: as §1
[6] = system: Epidermal growth factor receptor (Homo sapiens), P00533 [L858R,T790M]; experiment: Inhibition of EGFR L858R/T790M mutant in human H1975 cells assessed as inhibition of ERK phosphorylation at P-p44/42 residue up to 1000 nmol/L after 6 hrs by Western blot analysis; assay type: cell-based; summary of the method: as §2
Homo sapiens = organism: Homo sapiens; experiment: Selectivity index, ratio of IC50 for wild type EGFR (unknown origin) to IC50 for EGFR L858R/T790M double mutant (unknown origin)
[7] = target: T1, Epidermal growth factor receptor; experiment: Inhibition of wild-type EGFR (unknown origin) using Tyr 4 peptide as substrate in presence of ATP by Z-LYTE kinase assay
BEAS-2B = experiment: Antiproliferative activity against human BEAS2B cells after 72 hrs by MTS assay; assay type: cell-based
[8] = Solubility of the compound in PBS at pH 7.4; assay type: physicochemical
[9] = system: Epidermal growth factor receptor (Homo sapiens), P00533 [L858R,T790M]; experiment: Inhibition of EGFR L858R/T790M mutant phosphorylation at Y1086 residue in human H1975 cells up to 1000 nmol/L after 6 hrs by Western blot analysis; assay type: cell-based; summary of the method: as §2
[10] = system: Epidermal growth factor receptor (Homo sapiens), P00533 [UNDEFINED MUTATION]; experiment: Inhibition of EGFR exon 19 deletion mutant in human PC9 cells assessed as inhibition of AKT phosphorylation at S473 residue up to 1000 nmol/L after 6 hrs by Western blot analysis; assay type: cell-based; summary of the method: as §2
[11] = system: Epidermal growth factor receptor (Homo sapiens), P00533 [L858R,T790M]; experiment: Inhibition of EGFR L858R/T790M mutant in human H1975 cells assessed as inhibition of AKT phosphorylation at S473 residue up to 1000 nmol/L after 6 hrs by Western blot analysis; assay type: cell-based; summary of the method: as §2
NCI-H1975 [12] = experiment: Antiproliferative activity against human NCI-H1975 cells harboring EGFR L858R/T790M double mutant after 72 hrs by MTS assay; assay type: functional, cell-based; details: NCI-H1975, 72 h; summary of the method: as §1
[13] = target: Epidermal growth factor receptor (Homo sapiens, UniProt P00533, L858R/T790M); experiment: Inhibition of EGFR L858R/T790M mutant (unknown origin) using Tyr 4 peptide as substrate in presence of ATP by Z-LYTE kinase assay
NCI-H1975 [14] = experiment: Antitumor activity against human NCI-H1975 cells harboring L858R/T790M mutant xenografted in nude mouse at 5 mg/kg/day, ig administered once daily for 30 days measured every 2 days of dosing; assay type: functional, organism-based
Summary of the method: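 Female nude mice (6–8 weeks) were injected subcutaneously in the right flank with NCI-H1975 cells (1 × 10^6/mouse). Once tumors reached about 150–200 mm3, mice were randomized (n = 10 per group). They were dosed intragastrically at 5 mg/kg/day for 30 consecutive days, or given vehicle DMSO/Cremophor-EL/PBS (1:1:8). Tumor length and width were measured by caliper every two days, and volume = width × width × length/2.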

Mus musculus = experiment: Toxicity in nude mouse assessed as effect on body weight at 5 mg/kg/day, ig administered once daily for 30 days; assay type: organism-based; details: in vivo, po, 720 h

Epidermal growth factor receptor (Homo sapiens), P00533 [UNDEFINED MUTATION], sequence (P00533 whole entry, looked up, stated change not applied): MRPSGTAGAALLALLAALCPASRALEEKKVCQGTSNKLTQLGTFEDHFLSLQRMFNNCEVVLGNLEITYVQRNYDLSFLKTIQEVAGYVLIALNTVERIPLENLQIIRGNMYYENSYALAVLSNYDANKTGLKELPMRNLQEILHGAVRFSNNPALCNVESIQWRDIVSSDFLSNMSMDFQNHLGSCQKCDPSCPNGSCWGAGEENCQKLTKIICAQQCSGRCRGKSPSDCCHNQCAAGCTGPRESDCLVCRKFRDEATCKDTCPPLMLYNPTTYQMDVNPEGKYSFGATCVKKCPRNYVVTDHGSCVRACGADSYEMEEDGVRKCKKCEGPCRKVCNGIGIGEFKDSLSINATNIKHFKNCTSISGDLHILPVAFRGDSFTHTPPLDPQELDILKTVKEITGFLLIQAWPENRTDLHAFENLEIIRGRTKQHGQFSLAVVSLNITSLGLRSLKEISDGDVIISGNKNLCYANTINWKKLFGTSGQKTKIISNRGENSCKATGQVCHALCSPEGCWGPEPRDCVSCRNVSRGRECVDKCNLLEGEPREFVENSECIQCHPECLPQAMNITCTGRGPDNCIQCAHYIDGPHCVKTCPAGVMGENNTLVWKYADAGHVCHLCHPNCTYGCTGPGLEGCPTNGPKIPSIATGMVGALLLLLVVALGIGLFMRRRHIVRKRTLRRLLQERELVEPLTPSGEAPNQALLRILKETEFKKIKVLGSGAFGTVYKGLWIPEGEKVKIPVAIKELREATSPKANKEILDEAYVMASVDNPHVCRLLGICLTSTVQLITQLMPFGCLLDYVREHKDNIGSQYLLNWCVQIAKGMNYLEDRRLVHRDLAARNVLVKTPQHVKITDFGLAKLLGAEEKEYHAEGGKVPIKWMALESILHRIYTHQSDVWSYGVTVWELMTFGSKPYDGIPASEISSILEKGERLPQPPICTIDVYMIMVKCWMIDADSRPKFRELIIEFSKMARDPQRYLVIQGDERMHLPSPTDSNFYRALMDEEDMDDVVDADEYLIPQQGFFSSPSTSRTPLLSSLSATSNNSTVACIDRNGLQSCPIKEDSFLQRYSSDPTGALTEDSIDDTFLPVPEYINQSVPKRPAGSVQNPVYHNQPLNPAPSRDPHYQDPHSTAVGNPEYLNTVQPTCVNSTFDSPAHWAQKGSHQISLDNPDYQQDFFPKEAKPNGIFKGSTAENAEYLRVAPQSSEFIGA
T1 sequence (P00533 whole entry): as the sequence (P00533 whole entry, looked up, stated change not applied) above
Epidermal growth factor receptor (Homo sapiens, UniProt P00533, L858R/T790M), sequence (P00533 25-1210 T790M/L858R limits assumed): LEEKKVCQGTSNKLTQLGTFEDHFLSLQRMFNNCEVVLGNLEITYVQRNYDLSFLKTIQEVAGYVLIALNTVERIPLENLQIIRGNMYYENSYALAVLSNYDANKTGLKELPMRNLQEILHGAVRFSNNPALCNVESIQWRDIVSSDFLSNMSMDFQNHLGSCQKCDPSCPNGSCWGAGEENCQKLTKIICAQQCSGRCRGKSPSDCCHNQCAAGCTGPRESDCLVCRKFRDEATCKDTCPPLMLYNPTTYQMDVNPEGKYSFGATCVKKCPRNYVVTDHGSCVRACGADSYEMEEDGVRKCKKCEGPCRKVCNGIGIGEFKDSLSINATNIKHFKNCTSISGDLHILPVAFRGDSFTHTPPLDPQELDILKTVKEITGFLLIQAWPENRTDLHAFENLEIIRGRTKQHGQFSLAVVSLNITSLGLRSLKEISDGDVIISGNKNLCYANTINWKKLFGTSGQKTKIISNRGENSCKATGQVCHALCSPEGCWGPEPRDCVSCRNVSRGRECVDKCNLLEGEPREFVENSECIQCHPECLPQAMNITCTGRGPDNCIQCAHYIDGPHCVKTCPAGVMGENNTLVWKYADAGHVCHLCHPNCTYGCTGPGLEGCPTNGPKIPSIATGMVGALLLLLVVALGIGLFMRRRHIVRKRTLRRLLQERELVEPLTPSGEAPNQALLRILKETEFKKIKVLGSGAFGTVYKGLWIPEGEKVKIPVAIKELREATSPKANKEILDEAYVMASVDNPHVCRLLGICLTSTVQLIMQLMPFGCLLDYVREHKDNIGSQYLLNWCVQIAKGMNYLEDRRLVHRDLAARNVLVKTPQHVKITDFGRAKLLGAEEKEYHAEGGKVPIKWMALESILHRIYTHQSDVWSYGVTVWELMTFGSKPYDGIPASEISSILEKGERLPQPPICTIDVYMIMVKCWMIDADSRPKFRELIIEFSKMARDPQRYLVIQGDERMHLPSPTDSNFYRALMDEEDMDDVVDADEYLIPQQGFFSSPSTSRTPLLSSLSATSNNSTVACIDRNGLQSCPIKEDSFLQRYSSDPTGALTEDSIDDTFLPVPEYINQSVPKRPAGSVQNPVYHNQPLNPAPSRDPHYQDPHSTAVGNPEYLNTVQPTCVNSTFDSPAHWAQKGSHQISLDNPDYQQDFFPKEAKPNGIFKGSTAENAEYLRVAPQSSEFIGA
Epidermal growth factor receptor (Homo sapiens), P00533 [L858R,T790M], sequence (P00533 whole entry T790M/L858R, looked up): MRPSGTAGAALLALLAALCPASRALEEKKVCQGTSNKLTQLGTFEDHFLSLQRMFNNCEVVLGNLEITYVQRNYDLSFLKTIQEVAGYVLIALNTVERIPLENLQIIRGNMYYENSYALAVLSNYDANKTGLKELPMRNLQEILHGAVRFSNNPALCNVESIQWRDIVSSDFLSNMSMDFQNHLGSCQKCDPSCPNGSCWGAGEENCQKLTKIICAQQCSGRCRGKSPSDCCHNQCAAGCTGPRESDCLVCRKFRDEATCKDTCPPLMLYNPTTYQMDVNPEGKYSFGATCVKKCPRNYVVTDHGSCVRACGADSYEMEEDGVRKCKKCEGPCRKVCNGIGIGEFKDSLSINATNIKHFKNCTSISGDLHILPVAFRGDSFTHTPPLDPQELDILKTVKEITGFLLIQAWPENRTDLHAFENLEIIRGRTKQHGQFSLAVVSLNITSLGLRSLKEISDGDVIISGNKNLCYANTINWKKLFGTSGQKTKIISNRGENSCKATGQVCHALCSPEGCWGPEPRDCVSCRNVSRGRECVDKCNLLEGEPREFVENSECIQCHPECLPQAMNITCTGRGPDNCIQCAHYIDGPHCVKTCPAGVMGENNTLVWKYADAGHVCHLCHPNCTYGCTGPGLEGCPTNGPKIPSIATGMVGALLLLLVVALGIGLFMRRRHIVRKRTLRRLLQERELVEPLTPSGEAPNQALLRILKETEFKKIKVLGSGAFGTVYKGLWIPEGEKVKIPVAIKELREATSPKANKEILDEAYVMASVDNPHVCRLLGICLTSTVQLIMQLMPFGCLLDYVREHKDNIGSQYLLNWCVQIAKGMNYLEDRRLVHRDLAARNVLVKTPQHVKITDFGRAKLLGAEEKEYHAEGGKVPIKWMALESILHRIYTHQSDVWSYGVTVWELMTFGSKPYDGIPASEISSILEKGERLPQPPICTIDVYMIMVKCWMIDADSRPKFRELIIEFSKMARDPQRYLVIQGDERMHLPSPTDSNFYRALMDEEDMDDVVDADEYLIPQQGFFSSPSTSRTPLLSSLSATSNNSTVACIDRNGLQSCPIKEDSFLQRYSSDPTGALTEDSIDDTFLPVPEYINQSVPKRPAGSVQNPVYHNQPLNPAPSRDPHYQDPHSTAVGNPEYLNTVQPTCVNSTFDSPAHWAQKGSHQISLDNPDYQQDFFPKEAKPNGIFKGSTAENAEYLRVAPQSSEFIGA

Compound | IC50 (PC-9) | inhibition [1] | inhibition (INH) [2] | inhibition (INH) [3] | inhibition (INH) [4] | inhibition [5] | IC50 (NCI-H460) | inhibition [6] | IC50 [7] | solubility [8] | inhibition [9] | inhibition [10] | inhibition [11] | IC50 (NCI-H1975 [12]) | IC50 [13] | Ratio IC50 (Homo sapiens) | IC50 (BEAS-2B) | Activity (NCI-H1975 [14]) | Activity (Mus musculus)
C=CC(=O)Nc1cc(Nc2nccc(-c3cn(C)c4ccc(F)cc34)n2)c(OC)cc1N(C)CC[N+](C)(C)[O-] | 26.2 nM | Active | Not Active | Not Active | Not Active | Active | 892 nM | Active | 357 nM | < 100 µg/mL | Active | Active | Active | 45.6 nM | 10.2 nM | 35 | 15.7 µM | – | –
C=CC(=O)Nc1cc(Nc2nccc(-c3cn(C)c4c(F)cccc34)n2)c(OC)cc1N(C)CC[N+](C)(C)[O-] | 46.7 nM | Active | Not Active | Not Active | Not Active | Active | 1140 nM | Active | 595 nM | > 10000 µg/mL | Active | Active | Active | 89.9 nM | 17.8 nM | 33.4 | 28.4 µM | – | –
C=CC(=O)Nc1cc(Nc2nccc(-c3cn(C)c4c(F)cccc34)n2)c(OC)cc1N(C)CCN(C)C | 20.5 nM | Active | Not Active | Not Active | Not Active | Active | 875 nM | Active | 175 nM | < 100 µg/mL | Active | Active | Active | 32.9 nM | 6 nM | 29.2 | 15.6 µM | – | –

Further compounds by falling IC50 (PC-9), results first:

IC50 (PC-9) | inhibition [1] | inhibition (INH) [2] | inhibition (INH) [3] | inhibition (INH) [4] | inhibition [5] | IC50 (NCI-H460) | inhibition [6] | IC50 [7] | solubility [8] | inhibition [9] | inhibition [10] | inhibition [11] | IC50 (NCI-H1975 [12]) | IC50 [13] | Compound | Ratio IC50 (Homo sapiens) | IC50 (BEAS-2B) | Activity (NCI-H1975 [14]) | Activity (Mus musculus)
16.1 nM | Active | Not Active | Not Active | Not Active | Active | 611 nM | Active | 318 nM | > 10000 µg/mL | Active | Active | Active | 17.4 nM | 6.4 nM | C=CC(=O)Nc1cc(Nc2nccc(-c3cn(C)c4ccccc34)n2)c(OC)cc1N(C)CC[N+](C)(C)[O-] | 49.9 | 15.1 µM | Active | Non-Toxic
8.1 nM | Active | Not Active | Not Active | Not Active | Active | 430 nM | Active | 166 nM | < 100 µg/mL | Active | Active | Active | 15.3 nM | 4.9 nM | C=CC(=O)Nc1cc(Nc2nccc(-c3cn(C)c4ccc(F)cc34)n2)c(OC)cc1N(C)CCN(C)C | 34.3 | 7.9 µM | – | –
